In the library only some 1.9% were active in any assay of this set; here they are far more common.
FID counter – counter-screen for HCV NS3 helicase inhibitors: DNA intercalator displacement. DNA fluorescent intercalator displacement, fluorescence. AID 1845. inhibition, % at 7.9 µM. 0.17% of 290,000 active; in the data active means inhibition above about 37%;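 further: 0% = vehicle and 100% = reference compound; higher means more ethidium bromide displaced from hairpin DNA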
IMP-1 inh-1 – inhibitors of Pseudomonas aeruginosa IMP-1 metallo-beta-lactamase; inhibition, % at 5.6 µM; AID 1556; 0.45% of 290,000 active; purified IMP-1, nitrocefin hydrolysis, epi-absorbance fluorescence;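 active means inhibition above the mean plus 3 SD of all compounds in the same screening run, cut at about 4.5% in these data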;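 further: 0% = IMP-1 with DMSO and 100% = DMSO wells lacking enzyme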
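Test system: recombinant IMP-1 enzyme, purified / Medium: HEPES buffer pH 7.1 with ZnSO4 and Brij 35 / Doses: single dose, 5.6 µM / Times: 25 °C, 15 min preincubation, 25 min reaction / Detection: Epi-absorbance via hydrolysed-nitrocefin quenching of white-plate fluorescence, 480/530 nm, EDTA stop / Evaluation: percent inhibition from optical density relative to buffer-blank wells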
VIM-2 inh – blocks Pseudomonas aeruginosa VIM-2 metallo-beta-lactamase; purified VIM-2, nitrocefin hydrolysis, epi-absorbance fluorescence; inhibition, % at 5.6 µM; 0.89% of 290,000 active;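 active means inhibition above the mean of all tested compounds plus 3 SD, cutoff set per screening run, cut at about 7.5% in these data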;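 further: red hydrolysis product quenches plate fluorescence so inhibitors raise well fluorescence; 0% = enzyme with DMSO and 100% = DMSO without enzyme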
NS3 helicase inh – blocks Hepatitis C virus NS3 helicase unwinding. 0.56% of 290,000 active. inhibition, % at 10.9 µM. NS3 helicase DNA unwinding, Cy5 molecular beacon fluorescence;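 active means inhibition above the mean of all tested compounds plus 3 SD, set per campaign, cut at about 35% in these data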;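 further: 0% = DMSO wells and 100% = thioflavine S control wells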
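test system = hepatitis C virus NS3 helicase domain fragment enzyme | reagent = annealed dual-labelled DNA beacon duplex, ATP-started | times = 1 h at 25 °C | detection = Cy5 fluorescence, 0 and 60 min reads | read-out basis = percent inhibition from t60/t0 fluorescence ratio | control set = DMSO and thioflavine S | replication = one well per compound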
IMP-1 inh-2 – IMP-1 inhibition, counter-screen for VIM-2 inhibitors; shares compounds with VIM-2 inh; purified IMP-1, nitrocefin hydrolysis, epi-absorbance fluorescence; inhibition, % at 5.6 µM; 1,300 tested, under 10 active; AID 1856; call rule not given here;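 further: 0% = enzyme with vehicle and 100% = vehicle without enzyme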
VIM-2 FRET ctr – counter-screen for VIM-2 inhibitors: epi-absorbance artifacts via FRET. shares compounds with VIM-2 inh. purified VIM-2, CCF2 FRET substrate hydrolysis. inhibition, % at 5.6 µM. 23% of 1,300 active. AID 1857;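 active means inhibition above the mean of all tested compounds plus 3 SD, cut at about 19% in these data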;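 further: 0% = VIM-2 plus DMSO and 100% = no enzyme wells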
TEM-1 counter – TEM-1 inhibition, counter-screen for VIM-2 inhibitors | inhibition, % at 5.6 µM | 3% of 1,300 active | shares compounds with VIM-2 inh | Purified TEM-1, nitrocefin hydrolysis, epi-absorbance fluorescence;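 active means inhibition above that campaign's mean inhibition plus 3 SD, cut at about 0.46% in these data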;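 further: 0% = TEM-1 with DMSO and 100% = TEM-1 with 100 µM potassium clavulanate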
Target sequence (P62593 whole entry, looked up): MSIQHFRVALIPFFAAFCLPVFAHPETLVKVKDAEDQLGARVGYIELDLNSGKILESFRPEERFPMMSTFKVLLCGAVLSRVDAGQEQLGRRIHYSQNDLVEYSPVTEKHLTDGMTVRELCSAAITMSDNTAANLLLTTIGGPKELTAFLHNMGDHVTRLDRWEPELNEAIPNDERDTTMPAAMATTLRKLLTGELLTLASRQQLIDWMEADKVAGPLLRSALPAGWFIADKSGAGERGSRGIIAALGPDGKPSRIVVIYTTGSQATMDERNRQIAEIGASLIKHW
VIM-2 confirm 2 – confirmation of P. aeruginosa VIM-2 metallo-beta-lactamase inhibitors; shares compounds with VIM-2 inh; purified VIM-2, nitrocefin hydrolysis, epi-absorbance; inhibition, % at 5.6 µM; 96% of 1,300 active; AID 2187;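 active means inhibition of the VIM-2 beta-lactamase enzyme above about 11% from the earlier first-round screen, limit read from the data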;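 further: 0% = VIM-2 with DMSO and 100% = buffer wells without enzyme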
* hit, by the source's call; / = no result given.

SMILES	FID counter	IMP-1 inh-1	VIM-2 inh	NS3 helicase inh	IMP-1 inh-2	VIM-2 FRET ctr	TEM-1 counter	VIM-2 confirm 2
CCNc1nc(NCC)nc(N/N=C/c2ccc([N+](=O)[O-])o2)n1	-18	-7	-3	-2	/	/	/	/
Cc1ccc(C)c(Cn2nc3c4ccccc4n(Cc4ccccc4)cc-3c2=O)c1	-29	-2	-3	-12	/	/	/	/
Cc1ccc(S(=O)(=O)c2cc3c(=O)n4ccccc4nc3n(C)c2=N)cc1C	10	-4	6	-1	/	/	/	/
CSCc1cc(N(C)c2ccccc2)nc(-c2ccccn2)n1	-23	-3	64*	-24	-4	-56	-7	72*
CN1CCN(CCCNC(=O)CN2C(=O)COc3ccccc32)CC1	-2	-3	-1	3	/	/	/	/
COc1ccccc1Nc1nc(NCCCN(C)C)nc(N)c1[N+](=O)[O-]	29	-5	27*	-63	-3	3	-7	44*
CCN(CC)CCNC(=O)c1ccc2c(c1NCCO)C(=O)c1ccccc1C2=O	42*	-1	14*	-10	-5	2	-8	20*
CC(C)C(=O)Nc1nnc(SCC(=O)NCc2cccs2)s1	-4	-3	14*	-28	-3	41*	-5	26*
Cc1ccc(C)c2c(N)c3c(nc12)CCCCC3 (tested in a mixture with another compound)	5	0	3	1	/	/	/	/
COC(=O)c1ccc(-c2ccc(C(=O)N3CCCN(C)CC3)cc2)cc1	1	-4	13*	3	-4	30*	-6	21*
O=C(CSc1nnc(NC(=O)c2cccc(F)c2)s1)NCC1CCCO1 (configuration not stated)	-13	-1	17*	4	-2	26*	-5	15*
C=CCN(C(=O)c1oc2c(Cl)cc(C)cc2c1C)C1CCS(=O)(=O)C1 (configuration not stated)	-38	-1	1	-11	/	/	/	/
COc1ccc(CCNC(=O)Cn2c(=O)[nH]c3ccsc3c2=O)cc1OC	-1	-5	-2	-7	/	/	/	/
Cc1cc(N2C(=O)C(O)=C(C(=O)c3cc4ccccc4o3)C2c2ccc([N+](=O)[O-])cc2)no1 (configuration not stated)	-8	-1	-4	24	/	/	/	/
CN(C)CCNC(=O)c1cc2c(=O)n(C)c3ccccc3c2n1C	6	-3	17*	3	-2	4	-6	28*
CCCCc1n[nH]c(=S)n1Cc1ccc(C)cc1	-21	-1	23*	23	-2	37*	-3	26*
O=C(CN1CCOCC1)n1c2c(c3ccccc31)CCCC2	-16	-1	13*	22	-4	6	-7	5
CCOC(=O)c1c(S(=O)(=O)NCC(=O)N2CCN(c3ccccc3)CC2)c(C)n(C)c1C	-26	-1	-1	7	/	/	/	/
Cc1ccc(NC(=O)COC(=O)CCc2nc3ccccc3c(=O)[nH]2)cc1Cl	-1	-6	-3	-7	/	/	/	/
Cc1cccc(-c2cc3nc(C)c(C)c(NCCCn4ccnc4)n3n2)c1	20	-1	35*	0	-3	-27	-7	49*
Cc1nc(N2CCCC2)c2ccsc2n1	-3	3	14*	-10	-2	1	0	15*
COC(=O)c1ccccc1Nc1cc(C)nc2nc(C)nn12	-11	-1	13*	2	-3	2	-5	29*
O=C(CSc1ncn[nH]1)N1N=C(c2ccc(Cl)cc2)CC1c1ccco1 (configuration not stated)	-25	0	13*	-1	-3	30*	-6	17*
Cc1sc2c(=O)n3c(nc2c1C(=O)NCCCN1CCOCC1)CCCCC3	11	-3	18*	0	-2	0	-6	36*
Cc1c(OCC(=O)NCc2ccncc2)ccc2c3c(c(=O)oc12)CCCC3	-14	0	49*	5	0	-6	-7	63*
SMILES	FID counter	IMP-1 inh-1	VIM-2 inh	NS3 helicase inh	IMP-1 inh-2	VIM-2 FRET ctr	TEM-1 counter	VIM-2 confirm 2
COc1ccc2c(c1)CCCC21NC(=O)N(CC(=O)NC(=O)NCc2ccccc2)C1=O (configuration not stated)	-29	-3	-3	0	/	/	/	/
CC1=CC2=NC(=O)/C(=C\c3cc(C)n(-c4cccc(Cl)c4)c3C)C(=N)N2O1	-2	-3	-2	5	/	/	/	/
COc1ccc2nc(C)cc(Nc3ccc(N4CCN(C)CC4)cc3)c2c1	84*	-2	90*	31	-3	-5	-5	91*
Cc1c(OC(C)C(=O)NCc2cccnc2)ccc2c3c(c(=O)oc12)CCCC3 (configuration not stated)	-40	-2	14*	0	-2	-3	-12	24*
O=C1NC(=Nc2ccc(O)cc2)S/C1=C/c1ccco1	2	-2	1	9	/	/	/	/
Cc1ccc2oc(=O)c3cc(C(=O)NCc4ccco4)sc3c2c1	-6	-3	-2	1	/	/	/	/
CC(C)C(=O)n1nc(-c2cccnc2)nc1NCc1ccc(F)cc1	-1	-1	0	3	/	/	/	/
Cc1ccc(-n2nc3c(c2NC(=O)c2c(-c4ccccc4Cl)noc2C)CSC3)cc1	-16	-5	-4	8	/	/	/	/
Cc1c(C)c2ccc(OCC(=O)Nc3cccnc3)c(C)c2oc1=O	-26	-3	12*	2	-2	-1	-14	21*
CCc1cc(=O)oc2c(C)c(OCC(=O)NCCCn3ccnc3)ccc12	12	0	23*	3	-3	-1	-7	34*
CCCc1cc(=O)oc2c3c(cc(OCC(=O)N[C@@H](CSC)C(=O)O)c12)OC(C)(C)CC3	-21	-3	37*	13	-2	68*	-7	44*
CCOC(=O)c1cnc2c(CC)cccc2c1NCCN1CCOCC1	3	-2	14*	11	-3	1	-6	24*
CC1=NN(C(N)=S)C(=O)C1N=Nc1ccccc1C (configuration not stated)	-2	-2	1	1	/	/	/	/
CCN(CC)CCC(=O)Nc1cccc2c1C(=O)c1ccccc1C2=O	69*	-1	33*	-7	-2	-1	-9	45*
O=C(N[C@@H](Cc1ccccc1)C(=O)O)c1c(F)c(F)c(F)c(F)c1F	0	-3	-3	-2	/	/	/	/
COc1ccc(-c2cc(C(=O)O)c3ccccc3n2)c(OC)c1	1	-1	-1	1	/	/	/	/
CC(C)(C)c1ccc(C(=O)NNc2cc(Cl)cc(Cl)c2)cc1	-10	-2	-2	2	/	/	/	/
Cc1csc2c(C#N)c(=O)c3c(n12)CCC3	6	-1	14*	2	-4	-6	-9	22*
Cc1cc(-c2nnc(SCC(=O)Nc3ccc(C)c(C)c3)n2N)n[nH]1	-21	-4	-5	0	/	/	/	/
